Laboratory results published in publication PMC5482095 (Molecular Medicine Reports, 2017).
In brackets after ≈: the same amount, converted by molar mass.

Key:
[1] = test system: BALB/c 3T3 cells; assay: MTT cytotoxicity assay, 3T3 fibroblasts; assay type: cell-based, murine; details: for IC50: Mus musculus, BALB/c3T3, 240 h, read-out: IC50 3T3
[2] = test system: mES-D3 cells; assay: MTT cytotoxicity assay, embryonic stem cells; assay type: cell-based, murine; details: Mus musculus, Embryonic stem cell, 240 h, read-out: IC50 ES
[3] = test system: mES-D3 cells and BALB/c-3T3 cells; assay: Classification of embryotoxicity by the ECVAM prediction model; parameters: species or system murine; details: prediction model from mean IC50 3T3, IC50 ES and ID50
Outline: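 Class (non-, weak or strong embryotoxic) comes from the ECVAM linear discriminant prediction model using mean IC50 3T3, IC50 ES and ID50. ID50 setup: 1,000 mES cells per 20 µl hanging drop without LIF for 3 days, then suspension for 2 days, then 100 EBs/well on 0.1% gelatin for 5 days. Compound is present from day 0. On day 10, α/β-MHC expression is measured by RT-PCR against GAPDH, giving the 50%-suppression concentration (mean of three repeats).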

[4] = cited from earlier work
[5] = test system: mice; details: cited from earlier work
[6] = test system: mouse preimplantation embryos; details: in vivo; cited from earlier work
[7] = toxicological studies; cited from earlier work

Compound | IC50 [1] [µg/mL] | IC50 [2] [µg/mL] | Classification of the embryotoxicity [3] | Classification of the embryotoxicity according to the PM (in words) [3] | Known in vivo embryotoxic potential [4] | Oral lethal dose [5] | Influence on development of preimplantation embryos [6] | IC50 3T3 ([1]; BALB/c 3T3 cells, 10 days of culture, MTT, mean ± standard error of the mean of three experiments) [µg/mL] | Toxicity in vivo [7]
O=c1[nH]cc(F)c(=O)[nH]1 [5-fluorouracil, reference compound] | 0.244 ± 0.051 (≈ 1.88 µM) | 0.08 ± 0.016 (≈ 0.615 µM) | Strong | strong embryotoxicity | strong embryotoxicity | – | – | – | –
CC(C)c1cc2c(c(O)c1O)[C@@]1(C(=O)O)CCCC(C)(C)[C@@H]1CC2 [Carnosic acid] | 26.3 ± 3.86 (≈ 79.1 µM) | 5.77 ± 1.3 (≈ 17.4 µM) | Weak | weak embryotoxicity | – | 7,100 mg/kg of body weight | – | – | –
CCCCCCCCOC(=O)c1ccccc1C(=O)OCCCCCCCC [Dioctyl phthalate, dioctyl phthalate] | 213 ± 28.2 (≈ 547 µM) | 124 ± 24.9 (≈ 316 µM) | Weak | weak embryotoxicity | – | – | – | – | –
C=CCc1ccc(O)c(OC)c1 [Eugenol, eugenol] | 9.44 ± 2.85 (≈ 57.5 µM) | 1.93 ± 0.329 (≈ 11.7 µM) | Strong | strong embryotoxicity | – | – | may induce a significantly increased rate of cell death and affect the development of embryo | – | –
CC1(C)S[C@@H]2[C@H](NC(=O)Cc3ccccc3)C(=O)N2[C@H]1C(=O)O [Penicillin G, penicillin G, reference compound] | 1160 ± 69.1 (≈ 3470 µM) | 1570 ± 152 (≈ 4690 µM) | None | non-embryotoxicity | – | – | – | – | –
procyanidin | – | – | None | non-embryotoxicity | – | – | – | 12.100 ± 1.828 | nontoxic and does not cause any detrimental effects in vivo
